Results as given in PubChem BioAssay AID2373 (NMMLSC, 2010).

Target: Cell division control protein 42 homolog (Homo sapiens) (UniProt P60953)
Test: compound effect on Cdc42 GTP saturation binding, late-stage follow-up, mechanism study for Ras-family GTPase inhibitor project, biochemical, Mg buffer, varying GTP (AID 2373)
Conditions: GST-Cdc42 beads, BODIPY-GTP binding, flow cytometry
Procedure, shortened: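 system = GST-Cdc42 on glutathione beads | medium = 1 mM MgCl2 (magnesium condition) | timing = beads loaded overnight at 4 °C, compound preincubation 2 min | signal = flow cytometry, median bead fluorescence at 530 nm | read-out = fitted GTP Bmax and Kd | benchmarks = DMSO vehicle in place of compound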

Sequence of Cell division control protein 42 homolog (Homo sapiens) (P60953 whole entry, looked up): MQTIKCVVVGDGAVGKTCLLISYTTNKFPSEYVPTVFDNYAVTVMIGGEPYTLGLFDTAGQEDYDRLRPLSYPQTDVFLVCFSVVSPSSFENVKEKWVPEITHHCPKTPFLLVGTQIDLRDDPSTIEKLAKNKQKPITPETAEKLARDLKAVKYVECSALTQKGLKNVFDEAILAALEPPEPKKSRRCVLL

GTP Bmax with compound (at 10 µM, stronger effect = lower value): 2320
Kd (measured here: GTP affinity with compound): 0.0167 µM
SMILES: COc1ccc(C2CC(c3ccccc3)=NN2c2ccc(S(N)(=O)=O)cc2)cc1 (configuration not stated)
